Laboratory results from ChEMBL document CHEMBL3244038, “Synthesis and analgesic activity of human beta-endorphin” (1977).
The source made the active and inactive calls.

Legend:
Mus musculus [1] = test: Analgesic activity in opiate antagonist naloxone hydrochloride-treated ICR mouse assessed as inhibition of heat stimulus-induced tail flick response at 20.1 mg/kg, iv measured for 20 to 30 mins; assay type: functional, organism-based; design: dose 20.1 mg/kg
Outline: (§1)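 Male ICR mice, 25-30 g. Peptide given iv via the tail vein at 9.4, 18.8 or 28.2 mg/kg. Tail-flick latency to heat with a 10 s cutoff. Percent analgesia calculated against the pre-drug control latency. For line 10, naloxone hydrochloride 1 mg/kg sc was given 5 min before 20.1 mg/kg peptide. Mean ± SEM.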

Mus musculus [2] = test: Analgesic activity in ICR mouse assessed as inhibition of heat stimulus-induced tail flick response at 0.38 ug, icv administered opiate antagonist naloxone at 10 mins post compound treatment measured for 30 to 60 mins; assay type: functional, organism-based
Outline: (§2)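 Male ICR mice, 25-30 g. Peptide given icv (5 µl) over a dose range of 0.09-0.38 µg/mouse. Tail-flick latency was measured against noxious heat with a 10 s cutoff. Control latency was the mean of two pre-drug readings. Percent analgesia = (T1−T0)/(T2−T0)×100. For line 2, naloxone 1 mg/kg sc was given 10 min after the peptide. Mean ± SEM.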

Mus musculus [3] = test: Analgesic activity in iv dosed ICR mouse assessed as inhibition of heat stimulus-induced tail flick response measured for 20 to 30 mins; assay type: functional, organism-based; outline: as §1
Mus musculus [4] = species: Mus musculus; test: Potency index, ratio of morphine AD50 to compound AD50 for analgesic activity in ICR mouse assessed as inhibition of thermal stimulus-induced response by hot-plate test; assay type: functional
Mus musculus [5] = test: Analgesic activity in opiate antagonist naloxone-treated ICR mouse assessed as inhibition of acetic acid-induced writhing response at 0.38 ug, icv administered 5 mins prior to acetic acid challenge measured for 15 mins; assay type: functional, organism-based
Outline: (§3)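 Male ICR mice, 25-30 g. Peptide given icv (5 µl) 5 min before i.p. 0.6% acetic acid (0.1 ml/10 g body weight). Writhes counted over 15 min.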

Mus musculus [6] = test: Analgesic activity in icv dosed ICR mouse assessed as inhibition of thermal stimulus-induced response by hot-plate test; assay type: functional, organism-based
Outline: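 Male ICR mice, 25-30 g. Peptide given icv (5 µl). Hot-plate latency with a 60 s cutoff. Control latency was the mean of two pre-drug readings, with test latencies at various times after injection. Percent analgesia = (T1−T0)/(T2−T0)×100.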

Mus musculus [7] = test: Potency index, ratio of morphine AD50 to compound AD50 for analgesic activity in icv dosed ICR mouse assessed as inhibition of heat stimulus-induced tail flick response; assay type: functional
Mus musculus [8] = test: Analgesic activity in icv dosed ICR mouse assessed as inhibition of thermal stimulus-induced response by hot-plate test in presence of opiate antagonist naloxone; assay type: functional, organism-based
Mus musculus [9] = test: Potency index, ratio of morphine AD50 to compound AD50 for analgesic activity in iv dosed ICR mouse assessed as inhibition of heat stimulus-induced tail flick response; assay type: functional
Mus musculus [10] = test: Analgesic activity in icv dosed ICR mouse assessed as inhibition of heat stimulus-induced tail flick response measured for 30 to 60 mins; assay type: functional, organism-based; outline: as §2
Mus musculus [11] = test: Analgesic activity in ICR mouse assessed as inhibition of acetic acid-induced writhing response at 0.38 ug, icv administered 5 mins prior to acetic acid challenge measured for 15 mins; assay type: functional, organism-based; outline: as §3
Mus musculus [12] = test: Potency index, ratio of morphine AD50 to compound AD50 for analgesic activity in icv dosed ICR mouse assessed as inhibition of acetic acid-induced writhing response; assay type: functional
Mus musculus [13] = test: Analgesic activity in icv dosed ICR mouse assessed as 50% inhibition of heat stimulus-induced tail flick response measured for 60 to 90 mins; assay type: functional
Outline: (§4)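 Male ICR mice, 25-30 g. Tail-flick latency to heat with a 10 s cutoff. A twofold increase in latency over the pre-drug control was the quantal criterion. AD50 with 95% confidence limits by Litchfield-Wilcoxon.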

Mus musculus [14] = test: Analgesic activity in icv dosed ICR mouse assessed as 50% inhibition of acetic acid-induced writhing response administered 5 mins prior to acetic acid challenge measured for 60 to 90 mins; assay type: functional
Mus musculus [15] = test: Analgesic activity in icv dosed ICR mouse assessed as 50% inhibition of thermal stimulus-induced response measured for 60 to 90 mins by hot-plate test; assay type: functional
Outline: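 Male ICR mice, 25-30 g. Peptide given icv (5 µl). Hot-plate latency with a 60 s cutoff. A twofold increase over the control latency (mean of two pre-drug readings) was the quantal criterion. AD50 with 95% confidence limits by Litchfield-Wilcoxon.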

Mus musculus [16] = test: Analgesic activity iv dosed ICR mouse assessed as 50% inhibition of heat stimulus-induced tail flick response measured for 60 to 90 mins; assay type: functional; outline: as §4

In the case of `CC[C@H](C)[C@H](NC(=O)[C@H](C)NC(=O)[C@H](CC(N)=O)NC(=O)[C@H](CCCCN)NC(=O)[C@H](Cc1ccccc1)NC(=O)[C@H](CC(C)C)NC(=O)[C@@H](NC(=O)[C@@H](NC(=O)[C@H](CC(C)C)NC(=O)[C@@H]1CCCN1C(=O)[C@@H](NC(=O)[C@H](CCC(N)=O)NC(=O)[C@H](CO)NC(=O)[C@H](CCCCN)NC(=O)[C@H](CCC(=O)O)NC(=O)[C@H](CO)NC(=O)[C@@H](NC(=O)[C@H](CCSC)NC(=O)[C@H](Cc1ccccc1)NC(=O)CNC(=O)CNC(=O)[C@@H](N)Cc1ccc(O)cc1)[C@@H](C)O)[C@@H](C)O)C(C)C)[C@@H](C)O)C(=O)N[C@H](C(=O)N[C@@H](CCCCN)C(=O)N[C@@H](CC(N)=O)C(=O)N[C@@H](C)C(=O)N[C@@H](Cc1ccc(O)cc1)C(=O)N[C@@H](CCCCN)C(=O)N[C@@H](CCCCN)C(=O)NCC(=O)N[C@@H](CCC(=O)O)C(=O)O)[C@@H](C)CC`, the inhibition (Mus musculus [1]) is reported as “inactive”, the inhibition (Mus musculus [2]) is reported as “inactive” and the inhibition (Mus musculus [3]) is reported as “Dose-dependent effect”. For the same compound, the Ratio (Mus musculus [4]) was 32.8, the inhibition (Mus musculus [5]) was “inactive” and the inhibition (Mus musculus [6]) was “Active”. The Ratio (Mus musculus [7]) was 48.4, the inhibition (Mus musculus [8]) was “inactive” and the Ratio (Mus musculus [9]) was 3.4. The inhibition (Mus musculus [10]) was “Dose-dependent effect”, the inhibition (Mus musculus [11]) was “Active” and the Ratio (Mus musculus [12]) was 17.3.

Compound H-YGGFMTSEKSQTPLVTLFKNAIIKNAHKKGQ-OH has a Ratio (Mus musculus [4]) of 17.5, a Ratio (Mus musculus [7]) of 33 and a Ratio (Mus musculus [9]) of 3.5. The Ratio (Mus musculus [12]) was 19.5.

In the case of `CN1CC[C@]23c4c5ccc(O)c4O[C@H]2[C@@H](O)C=C[C@H]3[C@H]1C5` [MORPHINE], the AD50 (Mus musculus [13]) is reported as 0.026 nmol, the AD50 (Mus musculus [14]) is reported as 0.026 nmol and the AD50 (Mus musculus [15]) is reported as 0.031 nmol. For the same compound, the AD50 (Mus musculus [16]) was 3.32 µmol/kg.
